As usually defined, the EC50 is the concentration at which the effect is half-maximal.

Experimental findings from ChEMBL document CHEMBL1155080, “Alpha2-adrenoreceptors profile modulation. 4. From antagonist to agonist behavior” (J Med Chem, 2008) are described below.

The target of assay [1] is T1, Alpha-2A adrenergic receptor (Homo sapiens) (UniProt P08913).
T1 sequence (whole entry): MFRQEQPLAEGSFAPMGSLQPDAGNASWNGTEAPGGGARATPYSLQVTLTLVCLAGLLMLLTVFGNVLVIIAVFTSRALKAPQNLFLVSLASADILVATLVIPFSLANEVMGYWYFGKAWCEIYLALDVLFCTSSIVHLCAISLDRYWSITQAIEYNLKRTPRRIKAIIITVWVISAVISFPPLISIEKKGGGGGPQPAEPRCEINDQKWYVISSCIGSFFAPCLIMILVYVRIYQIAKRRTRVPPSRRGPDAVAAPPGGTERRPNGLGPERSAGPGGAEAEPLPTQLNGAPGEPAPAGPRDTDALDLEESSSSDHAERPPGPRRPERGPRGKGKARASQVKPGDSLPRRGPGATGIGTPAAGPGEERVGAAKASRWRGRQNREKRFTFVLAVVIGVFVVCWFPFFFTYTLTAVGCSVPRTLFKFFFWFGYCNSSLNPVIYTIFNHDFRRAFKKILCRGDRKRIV
The experiment in a line: Intrinsic activity at human recombinant adrenergic alpha2A receptor expressed in CHO cells assessed as stimulation of extracellular acidification relative to (-)-noradrenaline. Type of assay: cell-based. The gist of the method: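 Microphysiometry (Cytosensor) of extracellular acidification rate in CHO cells stably expressing human α2A. Cells were seeded at 3 × 10⁵ cells/cup and cultured 24 h at 37 °C, then perfused with bicarbonate-free DMEM at 100 µL/min, with agonist diluted into running medium. Response was taken as the maximum after agonist minus the mean of three pre-agonist readings. Emax is expressed as a fraction of (−)-noradrenaline (=1); 3–6 experiments.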

Assay [2] addresses T2, Alpha-2B adrenergic receptor (Homo sapiens) (UniProt P18089).
T2 sequence (whole entry): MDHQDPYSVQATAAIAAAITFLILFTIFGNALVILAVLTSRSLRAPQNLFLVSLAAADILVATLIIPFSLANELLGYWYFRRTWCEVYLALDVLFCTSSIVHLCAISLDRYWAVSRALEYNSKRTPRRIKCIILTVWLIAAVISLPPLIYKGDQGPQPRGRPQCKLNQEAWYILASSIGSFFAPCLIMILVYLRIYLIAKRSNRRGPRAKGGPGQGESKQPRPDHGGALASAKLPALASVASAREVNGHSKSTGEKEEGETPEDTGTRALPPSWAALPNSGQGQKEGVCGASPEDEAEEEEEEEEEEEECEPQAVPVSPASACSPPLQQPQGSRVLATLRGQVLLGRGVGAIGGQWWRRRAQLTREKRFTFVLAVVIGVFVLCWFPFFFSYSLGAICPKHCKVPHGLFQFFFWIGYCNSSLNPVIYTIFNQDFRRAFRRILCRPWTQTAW
The experiment in a line: Intrinsic activity at human recombinant adrenergic alpha2B receptor expressed in CHO cells relative to (-)-noradrenaline. Type of assay: cell-based. The gist of the method: (§1)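 Acidification rate was measured by Cytosensor microphysiometry in stably transfected CHO cells (3 × 10⁵ cells/cup, bicarbonate-free DMEM perfusion). Each response is the peak rate change minus the pre-agonist baseline. Emax from concentration-response curves is expressed as a fraction of the (-)-noradrenaline maximum, taken as 1; mean ± SEM, 3-6 experiments.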

Assay [3] addresses T3, Alpha-2C adrenergic receptor (Homo sapiens) (UniProt P18825).
T3 sequence (whole entry): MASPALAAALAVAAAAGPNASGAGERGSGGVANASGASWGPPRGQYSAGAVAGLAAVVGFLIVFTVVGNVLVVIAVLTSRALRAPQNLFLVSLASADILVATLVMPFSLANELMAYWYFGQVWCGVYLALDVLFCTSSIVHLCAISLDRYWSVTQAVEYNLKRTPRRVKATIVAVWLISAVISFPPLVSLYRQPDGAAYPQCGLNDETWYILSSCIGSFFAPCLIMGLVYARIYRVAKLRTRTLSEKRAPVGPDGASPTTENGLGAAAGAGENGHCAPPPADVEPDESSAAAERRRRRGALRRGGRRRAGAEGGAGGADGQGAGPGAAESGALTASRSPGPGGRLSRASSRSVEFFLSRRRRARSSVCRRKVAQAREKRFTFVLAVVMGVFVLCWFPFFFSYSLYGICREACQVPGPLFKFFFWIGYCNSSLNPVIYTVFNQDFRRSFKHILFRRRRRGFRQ
The experiment in a line: Intrinsic activity at human recombinant adrenergic Alpha-2C receptor expressed in CHO cells assessed as stimulation of extracellular acidification relative to (-)-noradrenaline. The assay is classed as cell-based. The gist of the method:
as §1

A short description of assay [4]: Agonist activity at adrenergic alpha2 receptor in rat vas deferens. Type of assay: functional, tissue-based.
The species entered for the next assay is Rattus norvegicus. The experiment in a line: Intrinsic activity at adrenergic alpha2 receptor in rat vas deferens relative to clonidine. Type of assay: tissue-based.

On to `CC(Oc1ccccc1-c1ccccc1)C1=NCCN1` (stereo not given) [BIPHENYLINE], for which the Intrinsic activity was determined as 0.7 in assay [1], 0.5 in assay [2], 0.8 in assay [3] and 1 in the assay filed under Rattus norvegicus. In assay [4], this molecule showed an EC50 of 3.02 nM.
